Measured values: ChEMBL document CHEMBL4354861, “Re-Evaluating the Mechanism of Action of α,β-Unsaturated Carbonyl DUB Inhibitors b-AP15 and VLX1570: A Paradigmatic Example of Unspecific Protein Cross-linking with Michael Acceptor Motif-Containing Drugs” (J Med Chem, 2020)
Activity calls are given as the source filed them. The calls are words filed in the database; no cut-off is given here.

Columns and labels:
Homo sapiens = organism: Homo sapiens; test: Inhibition of purified 19S proteasome (unknown origin) assessed as reduction in cleavage of luminescent substrate Ub-AML at 100 uM
[1] = biological target: Ubiquitin carboxyl-terminal hydrolase 8 (Homo sapiens) (UniProt P40818); test: Inhibition of N-terminal His6-tagged full length recombinant human USP8 assessed as reduction in cleavage of luminescent substrate Ub-AML at 100 uM
Procedure, shortened: (§1)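 Purified recombinant DUBs assayed with Ub-AML as luminescent substrate, using the Glo reagent protocol and read on a microplate luminometer.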

[2] = biological target: Ubiquitin carboxyl-terminal hydrolase 7 (Homo sapiens) (UniProt Q93009); test: Inhibition of N-terminal His6-tagged full length recombinant human USP7 assessed as reduction in cleavage of luminescent substrate Ub-AML at 100 uM; procedure, shortened: as §1
[3] = biological target: Ubiquitin carboxyl-terminal hydrolase 5 (Homo sapiens) (UniProt P45974); test: Inhibition of human recombinant isopeptidase T assessed as reduction in cleavage of luminescent substrate Ub-AML at 100 uM; procedure, shortened: as §1
[4] = biological target: Ubiquitin carboxyl-terminal hydrolase isozyme L1 (Homo sapiens) (UniProt P09936); test: Inhibition of human recombinant UCHL1 assessed as reduction in cleavage of luminescent substrate Ub-AML at 100 uM; procedure, shortened: as §1
Ataxin-3 (Homo sapiens) = Ataxin-3 (Homo sapiens) (UniProt P54252); test: Inhibition of human recombinant Ataxin-3 assessed as reduction in cleavage of luminescent substrate Ub-AML at 100 uM; procedure, shortened: as §1
HCT-116 = test: Cytotoxicity in human HCT116 cells assessed as reduction in cell viability incubated for 72 hrs Cell-titer Glo reagent based assay; type: functional
Procedure, shortened: (§2)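 Tumor lines grown at 37 °C, 5% CO2 with 10% FBS (DMEM for HeLa and SiHa; RPMI for HCT116) and exposed to compound for 72 h. Viability read by CellTiter Glo luminescence; IC50 derived from n=6.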

SiHa = test: Cytotoxicity in human SiHa cells assessed as reduction in cell viability incubated for 72 hrs Cell-titer Glo reagent based assay; type: functional; procedure, shortened: as §2
[5] = biological target: Ubiquitin carboxyl-terminal hydrolase 14 (Homo sapiens) (UniProt P54578); test: Inhibition of USP14 in human HeLa crude cell extracts assessed as induction of formation of high molecular weight complexes with USP14 at 10 uM incubated for 2 hrs in presence of dithiothreitol by immunoblot analysis; type: cell-free
[6] = biological target: Ubiquitin carboxyl-terminal hydrolase 14 (Homo sapiens) (UniProt P54578); test: Inhibition of USP14 in intact human HeLa cells assessed as induction of formation of high molecular weight complexes with USP14 at 10 uM in presence of glutathione incubated for 2 hrs by immunoblot analysis; type: cell-based
Procedure, shortened: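 Intact HeLa cells (DMEM, 10% FBS, about 80% confluent) treated 2 h with vehicle or 10 μM compound, with or without 10 mM DTT or 10 mM GSH. Cells washed in cold PBS and lysed in RIPA with protease and phosphatase inhibitors. High-MW species detected by SDS-PAGE immunoblot; shorter exposures served as loading control.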

[7] = biological target: T1, Ubiquitin carboxyl-terminal hydrolase isozyme L5 (Homo sapiens) (UniProt Q9Y5K5); test: Inhibition of UCH-37 in human HeLa crude cell extracts assessed as induction of formation of high molecular weight complexes with […] at 10 uM incubated for 2 hrs in presence of dithiothreitol by immunoblot analysis; type: cell-free
T1 sequence (whole entry): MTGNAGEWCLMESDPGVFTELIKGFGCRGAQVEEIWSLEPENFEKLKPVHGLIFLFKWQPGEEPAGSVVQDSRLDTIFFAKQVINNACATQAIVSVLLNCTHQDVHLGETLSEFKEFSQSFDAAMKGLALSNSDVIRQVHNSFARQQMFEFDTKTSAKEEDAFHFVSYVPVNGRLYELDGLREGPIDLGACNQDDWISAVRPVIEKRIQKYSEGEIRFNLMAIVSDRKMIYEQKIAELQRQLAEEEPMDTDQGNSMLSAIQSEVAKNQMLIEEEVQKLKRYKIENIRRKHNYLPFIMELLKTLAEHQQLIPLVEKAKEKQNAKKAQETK

HeLa [8] = test: Inhibition of deubiquitinase in human HeLa cell extracts assessed as induction of accumulation of high molecular weight ubiquitylated proteins at 10 uM incubated for 2 hrs by immunoblot analysis; type: cell-free
HeLa [9] = test: Inhibition of deubiquitinase in human HeLa cell extracts assessed as induction of accumulation of high molecular weight ubiquitylated proteins at 10 uM incubated for 2 hrs in presence of DTT by immunoblot analysis; type: cell-free
HeLa [10] = test: Inhibition of deubiquitinase in human HeLa cell extracts assessed as induction of accumulation of high molecular weight mTOR proteins at 10 uM incubated for 2 hrs by immunoblot analysis; type: cell-free
[11] = biological target: T2, Ubiquitin carboxyl-terminal hydrolase 28 (Homo sapiens) (UniProt Q96RU2); test: Inhibition of USP28 in human HeLa cell extracts assessed as inhibition of HA-Ub-C2Br probe labeling at 1 to 100 uM incubated for 30 mins by immunoblot analysis; type: cell-free
T2 sequence (whole entry): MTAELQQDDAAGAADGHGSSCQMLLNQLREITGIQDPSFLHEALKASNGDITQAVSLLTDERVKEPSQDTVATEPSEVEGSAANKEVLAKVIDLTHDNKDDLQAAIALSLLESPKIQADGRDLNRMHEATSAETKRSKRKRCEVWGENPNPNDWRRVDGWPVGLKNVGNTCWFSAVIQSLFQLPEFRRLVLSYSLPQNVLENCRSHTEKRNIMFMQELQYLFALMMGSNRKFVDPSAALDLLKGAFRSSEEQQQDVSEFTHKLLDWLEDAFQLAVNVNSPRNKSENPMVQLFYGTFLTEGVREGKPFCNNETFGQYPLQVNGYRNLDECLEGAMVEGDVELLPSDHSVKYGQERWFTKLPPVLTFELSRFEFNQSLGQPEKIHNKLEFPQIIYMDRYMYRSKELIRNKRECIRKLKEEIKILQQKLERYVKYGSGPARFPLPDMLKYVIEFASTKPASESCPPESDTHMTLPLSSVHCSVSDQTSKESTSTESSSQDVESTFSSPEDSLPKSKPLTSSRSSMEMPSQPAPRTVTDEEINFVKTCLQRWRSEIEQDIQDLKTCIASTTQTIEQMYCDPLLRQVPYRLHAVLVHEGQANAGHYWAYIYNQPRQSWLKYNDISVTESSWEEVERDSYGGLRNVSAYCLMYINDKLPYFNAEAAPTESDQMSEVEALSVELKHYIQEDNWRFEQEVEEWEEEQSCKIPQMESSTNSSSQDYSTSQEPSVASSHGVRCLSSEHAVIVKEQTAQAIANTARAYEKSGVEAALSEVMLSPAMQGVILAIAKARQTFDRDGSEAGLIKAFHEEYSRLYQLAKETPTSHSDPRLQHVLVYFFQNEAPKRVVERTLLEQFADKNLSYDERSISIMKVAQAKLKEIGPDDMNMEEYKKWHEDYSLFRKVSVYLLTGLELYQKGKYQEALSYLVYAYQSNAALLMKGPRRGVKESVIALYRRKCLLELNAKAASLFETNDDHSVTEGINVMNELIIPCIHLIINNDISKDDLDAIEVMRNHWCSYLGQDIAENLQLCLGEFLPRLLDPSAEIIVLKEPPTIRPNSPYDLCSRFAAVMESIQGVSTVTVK

Ubiquitin carboxyl-terminal hydrolase 14 (Homo sapiens), sequence (P54578 whole entry): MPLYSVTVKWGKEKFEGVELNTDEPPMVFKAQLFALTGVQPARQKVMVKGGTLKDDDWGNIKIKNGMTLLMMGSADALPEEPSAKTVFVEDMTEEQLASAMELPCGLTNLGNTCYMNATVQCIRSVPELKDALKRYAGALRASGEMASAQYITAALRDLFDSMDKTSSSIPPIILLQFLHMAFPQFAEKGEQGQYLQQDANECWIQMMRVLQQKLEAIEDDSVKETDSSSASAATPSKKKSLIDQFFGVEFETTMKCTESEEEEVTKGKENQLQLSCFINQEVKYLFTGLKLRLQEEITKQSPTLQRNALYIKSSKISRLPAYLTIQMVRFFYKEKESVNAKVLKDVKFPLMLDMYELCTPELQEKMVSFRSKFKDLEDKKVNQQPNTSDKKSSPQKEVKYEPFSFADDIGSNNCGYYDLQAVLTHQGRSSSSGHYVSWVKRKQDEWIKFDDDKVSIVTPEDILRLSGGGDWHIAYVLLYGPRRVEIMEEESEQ
Ataxin-3 (Homo sapiens), sequence (P54252 whole entry): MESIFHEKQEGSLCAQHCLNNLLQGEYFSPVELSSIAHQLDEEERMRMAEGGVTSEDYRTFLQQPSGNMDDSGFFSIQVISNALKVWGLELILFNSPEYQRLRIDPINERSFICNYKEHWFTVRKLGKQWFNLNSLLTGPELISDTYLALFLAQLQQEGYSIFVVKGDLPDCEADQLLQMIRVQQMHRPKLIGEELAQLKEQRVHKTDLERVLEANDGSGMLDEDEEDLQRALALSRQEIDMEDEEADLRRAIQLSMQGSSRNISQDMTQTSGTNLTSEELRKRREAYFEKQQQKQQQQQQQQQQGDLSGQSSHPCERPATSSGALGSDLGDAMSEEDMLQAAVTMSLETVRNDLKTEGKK
Ubiquitin carboxyl-terminal hydrolase 5 (Homo sapiens), sequence (P45974 whole entry): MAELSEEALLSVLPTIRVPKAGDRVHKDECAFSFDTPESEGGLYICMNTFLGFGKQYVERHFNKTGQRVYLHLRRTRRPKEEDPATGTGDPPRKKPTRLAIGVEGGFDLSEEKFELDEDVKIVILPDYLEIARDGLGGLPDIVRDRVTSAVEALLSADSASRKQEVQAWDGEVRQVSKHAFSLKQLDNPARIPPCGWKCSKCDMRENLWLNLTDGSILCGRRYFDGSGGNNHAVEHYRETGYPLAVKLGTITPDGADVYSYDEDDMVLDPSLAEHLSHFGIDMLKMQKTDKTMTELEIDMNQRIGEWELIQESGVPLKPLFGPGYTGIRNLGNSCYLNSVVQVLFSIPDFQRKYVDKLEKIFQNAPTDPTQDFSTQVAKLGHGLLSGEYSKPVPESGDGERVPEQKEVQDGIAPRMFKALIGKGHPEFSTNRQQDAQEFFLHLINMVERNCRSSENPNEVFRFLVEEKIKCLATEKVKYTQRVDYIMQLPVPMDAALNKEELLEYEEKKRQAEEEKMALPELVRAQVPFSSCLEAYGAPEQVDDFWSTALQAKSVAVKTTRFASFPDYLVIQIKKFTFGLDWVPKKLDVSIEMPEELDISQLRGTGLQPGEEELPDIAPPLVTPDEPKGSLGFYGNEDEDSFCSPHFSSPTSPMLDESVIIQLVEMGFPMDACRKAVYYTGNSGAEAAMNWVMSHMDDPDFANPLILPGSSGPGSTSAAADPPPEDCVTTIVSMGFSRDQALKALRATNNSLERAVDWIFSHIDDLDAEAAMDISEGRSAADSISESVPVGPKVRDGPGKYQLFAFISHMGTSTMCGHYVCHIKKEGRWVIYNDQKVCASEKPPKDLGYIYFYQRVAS
Ubiquitin carboxyl-terminal hydrolase 8 (Homo sapiens), sequence (P40818 whole entry): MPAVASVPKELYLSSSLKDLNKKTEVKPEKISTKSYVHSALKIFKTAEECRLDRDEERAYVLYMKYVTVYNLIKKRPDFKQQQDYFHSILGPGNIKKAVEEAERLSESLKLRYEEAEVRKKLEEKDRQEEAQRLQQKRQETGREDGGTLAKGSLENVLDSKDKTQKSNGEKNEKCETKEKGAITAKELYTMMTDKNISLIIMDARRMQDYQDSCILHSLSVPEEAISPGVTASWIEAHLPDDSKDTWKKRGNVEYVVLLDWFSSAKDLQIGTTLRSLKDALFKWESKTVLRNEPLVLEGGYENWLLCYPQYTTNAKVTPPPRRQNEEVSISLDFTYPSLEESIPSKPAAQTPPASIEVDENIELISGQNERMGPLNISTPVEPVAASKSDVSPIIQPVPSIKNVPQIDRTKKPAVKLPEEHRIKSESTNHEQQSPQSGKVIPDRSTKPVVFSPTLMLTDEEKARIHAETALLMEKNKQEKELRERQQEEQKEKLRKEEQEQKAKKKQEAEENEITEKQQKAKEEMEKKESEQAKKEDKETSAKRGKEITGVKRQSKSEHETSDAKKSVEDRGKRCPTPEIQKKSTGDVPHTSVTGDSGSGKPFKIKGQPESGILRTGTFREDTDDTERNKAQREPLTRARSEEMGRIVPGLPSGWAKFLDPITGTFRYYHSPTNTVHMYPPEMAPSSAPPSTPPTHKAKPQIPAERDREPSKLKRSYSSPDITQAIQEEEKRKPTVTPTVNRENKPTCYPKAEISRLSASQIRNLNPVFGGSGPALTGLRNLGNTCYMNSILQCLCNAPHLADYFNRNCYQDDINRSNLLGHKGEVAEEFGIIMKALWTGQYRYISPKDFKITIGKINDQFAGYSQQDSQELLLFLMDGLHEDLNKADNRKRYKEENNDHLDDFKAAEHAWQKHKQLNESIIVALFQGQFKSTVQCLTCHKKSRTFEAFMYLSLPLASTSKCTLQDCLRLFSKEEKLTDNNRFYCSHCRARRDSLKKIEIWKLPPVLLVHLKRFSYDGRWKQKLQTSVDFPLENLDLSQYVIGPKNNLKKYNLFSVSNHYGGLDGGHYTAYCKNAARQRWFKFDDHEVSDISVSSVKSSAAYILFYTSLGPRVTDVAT
Ubiquitin carboxyl-terminal hydrolase 7 (Homo sapiens), sequence (Q93009 whole entry, looked up): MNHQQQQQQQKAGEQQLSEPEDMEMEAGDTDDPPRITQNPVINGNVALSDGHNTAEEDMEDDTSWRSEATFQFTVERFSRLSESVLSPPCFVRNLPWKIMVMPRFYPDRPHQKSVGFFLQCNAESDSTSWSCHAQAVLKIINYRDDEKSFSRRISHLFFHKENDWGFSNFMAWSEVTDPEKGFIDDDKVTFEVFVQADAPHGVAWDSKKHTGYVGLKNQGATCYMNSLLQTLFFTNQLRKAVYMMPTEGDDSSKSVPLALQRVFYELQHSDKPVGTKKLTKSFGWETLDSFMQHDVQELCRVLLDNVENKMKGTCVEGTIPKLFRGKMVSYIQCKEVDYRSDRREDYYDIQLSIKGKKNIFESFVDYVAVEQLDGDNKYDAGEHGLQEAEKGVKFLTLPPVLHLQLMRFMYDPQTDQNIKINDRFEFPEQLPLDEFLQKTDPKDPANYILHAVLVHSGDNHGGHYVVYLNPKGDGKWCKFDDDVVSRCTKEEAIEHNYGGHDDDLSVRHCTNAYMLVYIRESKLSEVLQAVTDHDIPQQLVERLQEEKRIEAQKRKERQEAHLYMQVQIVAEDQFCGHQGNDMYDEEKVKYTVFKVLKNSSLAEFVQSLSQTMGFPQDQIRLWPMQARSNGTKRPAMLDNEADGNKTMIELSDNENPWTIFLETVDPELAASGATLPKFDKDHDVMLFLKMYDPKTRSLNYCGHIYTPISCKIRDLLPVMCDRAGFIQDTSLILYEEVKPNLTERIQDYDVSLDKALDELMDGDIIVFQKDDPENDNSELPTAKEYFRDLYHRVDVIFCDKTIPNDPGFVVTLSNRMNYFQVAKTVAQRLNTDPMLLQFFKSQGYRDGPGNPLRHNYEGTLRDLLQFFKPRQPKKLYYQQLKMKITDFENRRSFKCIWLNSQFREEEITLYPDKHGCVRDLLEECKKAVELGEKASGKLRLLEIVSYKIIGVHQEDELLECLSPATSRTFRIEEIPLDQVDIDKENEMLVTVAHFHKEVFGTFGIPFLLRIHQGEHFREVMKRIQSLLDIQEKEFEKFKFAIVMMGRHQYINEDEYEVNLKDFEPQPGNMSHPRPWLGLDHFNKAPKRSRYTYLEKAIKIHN
Ubiquitin carboxyl-terminal hydrolase isozyme L1 (Homo sapiens), sequence (P09936 whole entry, looked up): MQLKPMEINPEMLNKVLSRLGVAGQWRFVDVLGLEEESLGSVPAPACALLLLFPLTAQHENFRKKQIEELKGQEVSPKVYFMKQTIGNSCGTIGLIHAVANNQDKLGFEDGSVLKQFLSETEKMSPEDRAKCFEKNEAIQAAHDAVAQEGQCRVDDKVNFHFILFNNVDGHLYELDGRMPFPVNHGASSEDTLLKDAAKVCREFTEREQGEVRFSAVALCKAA

C=CC(=O)N1C/C(=C\c2ccc([N+](=O)[O-])cc2)C(=O)/C(=C/c2ccc([N+](=O)[O-])cc2)C1
inhibition (Homo sapiens): Active
inhibition [1]: Active
inhibition [2]: Active
inhibition [3]: Active
inhibition [4]: Active
inhibition (Ataxin-3 (Homo sapiens)): Active
Activity (HCT-116): Active
Activity (SiHa): Active
inhibition [5]: inactive
inhibition [6]: inactive
inhibition [7]: inactive
inhibition (HeLa [8]): Active
inhibition (HeLa [9]): inactive
inhibition (HeLa [10]): Active
inhibition [11]: Active
